ChEMBL document CHEMBL1137254, “Structurally simple, potent, Plasmodium selective farnesyltransferase inhibitors that arrest the growth of malaria parasites” (J Med Chem, 2006)
pIC50: −log10 of the molar value.

Experiments:
[1] = molecular target: T1, Protein farnesyltransferase (PFT) (Plasmodium falciparum, UniProt Q5EI73+Q5EI74); test: Inhibition of Plasmodium falciparum PFT; assay type: protein-complex assay
T1 sequence (Q5EI73 whole entry): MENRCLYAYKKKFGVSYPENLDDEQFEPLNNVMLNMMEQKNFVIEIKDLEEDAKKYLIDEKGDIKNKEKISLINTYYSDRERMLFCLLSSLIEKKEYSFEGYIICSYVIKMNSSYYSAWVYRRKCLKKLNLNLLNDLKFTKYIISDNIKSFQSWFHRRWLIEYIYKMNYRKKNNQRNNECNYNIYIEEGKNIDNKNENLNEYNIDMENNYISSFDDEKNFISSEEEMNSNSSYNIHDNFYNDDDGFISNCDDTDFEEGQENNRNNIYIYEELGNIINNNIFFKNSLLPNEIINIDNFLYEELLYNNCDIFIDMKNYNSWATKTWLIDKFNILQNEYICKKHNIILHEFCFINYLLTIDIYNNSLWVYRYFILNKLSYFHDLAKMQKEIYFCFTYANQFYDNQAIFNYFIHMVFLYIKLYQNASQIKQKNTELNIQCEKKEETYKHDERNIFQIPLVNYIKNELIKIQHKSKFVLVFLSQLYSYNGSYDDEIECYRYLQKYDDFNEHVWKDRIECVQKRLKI
T1 sequence (Q5EI74 whole entry): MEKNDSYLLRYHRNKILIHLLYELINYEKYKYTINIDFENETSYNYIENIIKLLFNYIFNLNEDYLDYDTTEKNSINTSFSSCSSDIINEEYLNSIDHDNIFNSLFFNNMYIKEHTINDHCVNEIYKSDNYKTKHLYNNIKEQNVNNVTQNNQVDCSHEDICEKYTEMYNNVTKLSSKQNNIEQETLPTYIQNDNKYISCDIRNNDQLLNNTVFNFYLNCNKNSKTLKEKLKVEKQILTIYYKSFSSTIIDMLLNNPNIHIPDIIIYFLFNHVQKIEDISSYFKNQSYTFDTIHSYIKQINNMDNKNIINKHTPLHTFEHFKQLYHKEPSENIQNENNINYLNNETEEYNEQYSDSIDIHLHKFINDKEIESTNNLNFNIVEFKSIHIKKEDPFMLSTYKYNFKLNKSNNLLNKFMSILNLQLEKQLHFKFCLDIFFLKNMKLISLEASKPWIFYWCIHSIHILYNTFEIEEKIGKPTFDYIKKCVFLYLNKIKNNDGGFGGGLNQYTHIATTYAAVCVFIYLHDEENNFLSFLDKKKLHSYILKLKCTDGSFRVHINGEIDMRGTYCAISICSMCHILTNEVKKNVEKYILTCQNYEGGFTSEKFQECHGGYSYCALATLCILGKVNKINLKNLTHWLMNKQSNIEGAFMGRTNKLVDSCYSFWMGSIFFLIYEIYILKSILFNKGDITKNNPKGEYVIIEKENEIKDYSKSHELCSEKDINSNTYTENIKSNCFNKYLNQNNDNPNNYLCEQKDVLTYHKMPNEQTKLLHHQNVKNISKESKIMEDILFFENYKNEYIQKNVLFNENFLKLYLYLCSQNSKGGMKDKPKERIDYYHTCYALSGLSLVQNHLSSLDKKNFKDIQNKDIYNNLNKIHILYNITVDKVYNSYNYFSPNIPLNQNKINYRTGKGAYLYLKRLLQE

[2] = molecular target: T2, Protein farnesyltransferase (PFT) (Plasmodium falciparum) (UniProt Q5EI73+Q5EI74); test: Inhibition of Plasmodium falciparum PFT at 50 nM
[3] = molecular target: T2, Protein farnesyltransferase (PFT) (Plasmodium falciparum); test: Inhibition of Plasmodium falciparum PFT at 5 nM
[4] = Cmax in rat at 50 mg/kg, po; assay type: ADME, organism-based; parameters: dose 50 mg/kg, route oral; details: in vivo
How it was run: (§1)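 Oral gavage at 50 mg/kg in 90% saline, 3% ethanol, 7% Tween; inhibitor concentration in plasma followed over 5 h. Values are averages of three animals per species (mice or rats). Reported parameters are AUC, Cmax, Tmax and elimination t1/2.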

[5] = AUC in rat at 50 mg/kg, po; assay type: ADME, organism-based; parameters: dose 50 mg/kg, route oral; details: plasma; how it was run: as §1
[6] = Tmax in mouse at 50 mg/kg, po; assay type: ADME, organism-based; parameters: dose 50 mg/kg, route oral; details: in vivo; how it was run: as §1

## Cc1ccccc1CN(CCN(Cc1cncn1C)c1ccc(C#N)cc1)S(=O)(=O)c1cn(C)cn1
[1]
  pIC50: 9.22
[2]
  inhibition: 99%
[3]
  inhibition: 95%
[4]
  Cmax: 1050 nM
[5]
  AUC: 1.72 µM·h
[6]
  Tmax: 40 min
